Bioassay records as filed in PubChem.
Redox H2O2 prof: compounds producing H2O2 with reducing agent – biochemical, NIH compound library profiling, artefact control for MLSCN library redox annotation, primary screen; DTT-dependent redox cycling H2O2, phenol red/HRP absorbance; 100% = 100 µM peroxide control, 0% = buffer; activation, % at 10 µM; 200,000 compounds, 0.03% hits; AID 878;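 active means activation of at least 50% relative to the plate's high and low controls in the primary single-dose screen; inactive means activation below 50%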;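 further: compound incubated with DTT at 0.8 mM final as the reducing agent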
ROMK primary: human ROMK K+ channel modulation, primary screen | Tet-inducible ROMK, thallium flux fluorescence; actives lie on both sides | 130,000 compounds, 2% hits | B-score at 10 µM | AID 1918 | P48048;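 active means signal ratio slope over the read window, or its plate-corrected B-score, at least 3 SD from the plate mean, either direction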;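 further: B-score of the F/F0 ratio slope over 7 to 12 s after thallium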
Cl transport mod: modulates chloride dependent transport by human KCC2. Q9H2X9. 190,000 compounds, 2.2% hits. B-score of Tl+ flux slope (higher = more flux/activation; lower = inhibition) at 10 µM. KCC2 cells, thallium flux FluoZin-2 fluorescence. AID 1456;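 active means thallium flux slope and its plate-corrected score both differing from the plate sample mean at a set confidence after two filtering rounds, in either direction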;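 further: slope of fluorescence scaled to starting intensity during 10 to 20 s after thallium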
p97 ATPase inh: human p97 ATPase inhibition; P55072; recombinant p97 ATPase, Kinase-Glo ATP luminescence, 3 h; inhibition, % at 8 µM; 220,000 compounds, 0.42% hits; AID 1481; in the data active means inhibition above about 15%
Mdm2 ligase inh: Mdm2 E3 ligase (human) inhibition; Q00987; AID 1230; 210,000 compounds, 0.11% hits; cell-based MDM2 ubiquitination luciferase reporter, 2 h; 0 = plate control, 100 = twice control, blank-subtracted; signal enhancement, % at 5 µM;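 active means signal enhancement of 30% or more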;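 further: luminescence tracks abundance of the self-degrading MDM2-luciferase fusion protein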
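Assay system: stable mammalian line carrying autodegrading MDM2–luciferase fusion reporter; amount: 2000 cells seeded into each well; buffer or medium: DMEM; benchmarks: plate control and blank wells; signal: luciferase luminescence; timing: 2 h compound exposure at 37 °C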
PKD1 inh: PKD1 (human) kinase inhibition. PKD1 kinase fluorescence polarization assay. inhibition, % (test concentration not listed). 200,000 compounds, 0.056% hits. AID 797; in the data active means inhibition above about 50%
Target sequence (Q15139 whole entry, looked up): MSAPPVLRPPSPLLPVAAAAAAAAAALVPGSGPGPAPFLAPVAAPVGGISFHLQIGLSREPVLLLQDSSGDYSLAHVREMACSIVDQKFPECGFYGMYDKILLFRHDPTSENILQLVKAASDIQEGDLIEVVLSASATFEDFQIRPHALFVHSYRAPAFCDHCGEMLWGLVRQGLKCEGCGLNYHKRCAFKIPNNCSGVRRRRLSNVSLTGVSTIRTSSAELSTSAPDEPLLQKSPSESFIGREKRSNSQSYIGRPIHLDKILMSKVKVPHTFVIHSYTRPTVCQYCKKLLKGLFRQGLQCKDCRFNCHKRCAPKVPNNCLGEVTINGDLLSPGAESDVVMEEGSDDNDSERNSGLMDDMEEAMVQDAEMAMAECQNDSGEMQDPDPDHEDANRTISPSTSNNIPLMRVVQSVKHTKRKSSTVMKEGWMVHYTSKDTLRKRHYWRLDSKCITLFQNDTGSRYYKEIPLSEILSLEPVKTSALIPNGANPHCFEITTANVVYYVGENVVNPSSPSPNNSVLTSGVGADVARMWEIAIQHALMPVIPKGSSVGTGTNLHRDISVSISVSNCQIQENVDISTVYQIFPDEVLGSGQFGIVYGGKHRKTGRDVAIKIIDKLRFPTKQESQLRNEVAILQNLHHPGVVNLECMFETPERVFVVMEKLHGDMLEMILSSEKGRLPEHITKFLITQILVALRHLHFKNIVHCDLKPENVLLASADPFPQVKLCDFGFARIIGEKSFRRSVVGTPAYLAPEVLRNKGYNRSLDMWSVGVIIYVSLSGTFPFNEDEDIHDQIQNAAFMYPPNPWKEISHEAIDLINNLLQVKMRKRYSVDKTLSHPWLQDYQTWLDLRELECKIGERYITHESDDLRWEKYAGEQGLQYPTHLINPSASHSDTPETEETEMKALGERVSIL
ROMK retest: confirmation of human ROMK potassium channel modulators. shares compounds with ROMK primary. ROMK thallium flux, fluorescence ratio; stronger effect = lower value. normalized thallium flux (F/F0 slope) at 10 µM. 3,000 compounds, 54% hits. AID 1917;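 active means Flux at 10 µM at least 3 SD below or above vehicle control mean in one or both replicates; inconclusive means no clear call, values can overlap the other calls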
Each line names hits and unclear results; the compound was inactive in the other large screens (follow-up assays come after a bar, where shown). Most compounds without a hit are left out; they make up all but 3.4% or so of the library.

CCOC(=O)N1CCN(C(=O)COc2cccc3c2CCN(Cc2ccccc2C)C3=O)CC1	none (no result: ROMK primary)
CC1(C)CC(=O)C(C=NCCN2CCN(C3CC(=O)N(c4ccc(Cl)c(Cl)c4)C3=O)CC2)=C(O)C1 (stereo not given)	ROMK primary -6.7 | ROMK retest inactive
CCOC(=O)C1CCCN(c2nc3ccccc3nc2C(C#N)C(=O)OCCOC)C1 (stereo not given)	none
CC1=NOC(=O)/C1=C\c1ccc(-c2ccccc2Br)o1	ROMK primary -8.7 | ROMK retest 0.062
CC(C)(C)c1ccc(OC(=O)Nc2ccc(O)c(C(=O)O)c2)cc1	none (no result: Redox H2O2 prof, ROMK primary, Mdm2 ligase inh, PKD1 inh)
Cc1sc2nc(SCC(=O)NCCO)n(C)c(=O)c2c1C	none (no result: Cl transport mod, Mdm2 ligase inh)
O=C(/C=C/c1cn(CC(O)CN2CCCCC2)c2ccccc12)c1ccccc1 (stereo not given)	none (no result: Redox H2O2 prof, ROMK primary, PKD1 inh) | ROMK retest 0.057
COc1ccc(C(=O)NC(=S)Nc2cccnc2)cc1[N+](=O)[O-]	none
CCOc1ncccc1C(=O)OCC(=O)NC(=O)NC(C)C	none
COc1ccc(C2CC(C(F)(F)F)n3ncc(C(=O)Nc4c(C)n(C)n(-c5ccccc5)c4=O)c3N2)cc1 (stereo not given)	ROMK primary -6.1 (no result: Cl transport mod) | ROMK retest inactive
CCOC(=O)c1c(CSC(=N)N)n(-c2ccc(C)cc2)c2cc(Br)c(OC(C)=O)cc12	none (no result: ROMK primary) | ROMK retest 0.045
CC(NC(=O)c1ccc(F)cc1)c1ccccc1 (stereo not given)	none (no result: ROMK primary)
CCC(NC(=O)NCc1ccc2c(c1)OCO2)(C(F)(F)F)C(F)(F)F	ROMK primary 1.5 | ROMK retest inactive
CCOC(=O)C1=C(O)C(=O)N(Cc2ccc(C(C)(C)C)cc2)CC1	none (no result: ROMK primary)
COCCCNC(=O)CC1C(=O)N(Cc2ccccc2)C(C)c2nc3ccccc3n21 (stereo not given)	ROMK primary -4.4 | ROMK retest inactive
O=C(Cn1nc(-c2ccccc2)c2ccccc2c1=O)Nc1ccc2c(c1)nc1n2CCOC1	none (no result: Cl transport mod)
Nc1nc(SCC(=O)Nc2cc(S(=O)(=O)N3CCOCC3)ccc2Cl)n[nH]1	none
Cc1ccc(NC(=O)c2nc(C)n(-c3ccc([N+](=O)[O-])cc3)n2)cc1	none (no result: ROMK primary, Cl transport mod) | ROMK retest inconclusive
COCC(=O)NCCc1ccc(S(N)(=O)=O)cc1	none (no result: ROMK primary)
O=C(CCNC(=O)c1ccccc1Cl)NC1=NCCS1	none
O=C(Nc1ccc(Oc2cccc(C(F)(F)F)c2)nc1)c1cccs1	none (no result: Redox H2O2 prof, ROMK primary, PKD1 inh) | ROMK retest 0.064
O=C(C[n+]1cc(-c2ccc(Cl)cc2)n2c1CCC2)N1c2ccccc2Sc2ccccc21	none
CCn1c(O)c(N=NC(=O)c2ccc(CSc3nncn3C)cc2)c2ccccc21	ROMK primary -3.4 | ROMK retest inactive
N#CCc1c(C#N)c(N)nc(N2CCN(Cc3ccc4c(c3)OCO4)CC2)c1C#N	ROMK primary -5.6 | ROMK retest 0.048
COc1cccc(/C=N/NC(=O)c2cc3c(OC)c(OC)ccc3[nH]2)c1OC	none
O=C(O)c1cc(N2C(=O)C3CC=CCC3C2=O)ccc1NCc1cccnc1 (stereo not given)	ROMK primary 2.6 | ROMK retest inactive
CN(CCNC(=O)C1(O)c2ccccc2NC(=O)N1c1ccccc1)Cc1ccccc1 (stereo not given)	none (no result: ROMK primary)
Cc1ccc(S(=O)(=O)N2CCN(C(=O)CSc3nc4ccccc4o3)C2)cc1	none (no result: ROMK primary)
CC1=NNC(=O)C1CCC(=O)N/N=C/C(Br)=C/c1ccccc1 (stereo not given)	none (no result: ROMK primary)
O=C(O)C1CC=CCC1C(=O)c1ccccc1 (stereo not given)	ROMK primary 3.4 | ROMK retest inactive
Cc1ccc(C)c(-n2nnnc2Sc2nnnn2-c2ccccc2)c1	ROMK primary -4.6 | ROMK retest 0.058
Cc1nc2cc(C(=O)OCC(=O)NC3CCS(=O)(=O)C3)ccc2n1-c1ccccc1 (stereo not given)	none (no result: Cl transport mod)
Cc1cccc(COCC(Cc2ccccc2)N2CCN(C(=O)c3ccc(Cl)c(Cl)c3)CCC2=O)c1 (stereo not given)	ROMK primary -2.6 (no result: Mdm2 ligase inh) | ROMK retest 0.06
O=C(O)c1cccc2c1C(=O)c1ccccc1C2=O	ROMK primary -2.4 | ROMK retest inactive
CCC(CC)C(=O)Nc1c2cnn(-c3ccccc3)c2nc(=O)n1-c1ccccc1	ROMK primary -5 | ROMK retest 0.052
O=S(=O)(Cc1ccccc1)Nc1ccc(S(=O)(=O)NCC2CCCO2)cc1 (stereo not given)	none (no result: ROMK primary, Cl transport mod) | ROMK retest inactive
CN1CCN(/N=C/c2ccc(-c3ccc([N+](=O)[O-])cc3Cl)o2)CC1	ROMK primary -3.8 | ROMK retest 0.045
CCN(CC)S(=O)(=O)c1ccc2c(c1)C(=NO)c1cc(S(=O)(=O)N(CC)CC)ccc1-2	none
Cc1[nH]n(-c2ccccc2)c(=O)c1C(C[N+](=O)[O-])c1ccc(Cl)cc1 (stereo not given)	ROMK primary -3 | ROMK retest 0.061
CCN(CC)C(=O)C(=O)Nc1ccc(OCc2ccccc2)cc1	none
Cc1ccn2c(Nc3ccc4c(c3)OCO4)c(-c3ccc(O)cc3)nc2c1	none (no result: Redox H2O2 prof, PKD1 inh)
CC(NCC(O)COC1CCC(C(C)(C)C)CC1)c1ccccc1 (stereo not given)	ROMK primary -2.3 | ROMK retest 0.058
CCOc1cc(/C=N/NC(=O)c2ccc(-c3csc(Nc4ccc(C)cc4)n3)cc2)ccc1OCC(=O)O	ROMK primary 3.3 | ROMK retest inconclusive
CS(=O)(=O)n1nc(OC(=O)c2cc(Br)ccc2Cl)cc1N	ROMK primary -3 | ROMK retest 0.054
Oc1ccc(-c2n[nH]c(=S)n2Cc2ccccc2)cc1	none
COc1ccccc1C1=NOC(COc2ccc3c(C)cc(=O)oc3c2)C1 (stereo not given)	ROMK primary 3.3 (no result: Redox H2O2 prof, PKD1 inh) | ROMK retest inactive
CS(=O)(=O)c1cccc(NC(=O)c2ccc(Cl)c(Cl)c2)c1	none
Cc1ccc2[nH]c3c(N4CCN(Cc5ccc6c(c5)OCO6)CC4)ncnc3c2c1	ROMK primary -3.8 (no result: Cl transport mod) | ROMK retest 0.061
O=[N+]([O-])c1ccccc1OCCCn1cnc2ccccc21	none
Cc1ccc2cc3c(N)c(C(=O)N4CCOCC4)sc3nc2c1	none (no result: ROMK primary)
COc1ccc(Br)cc1C1NC(=O)NC(C)=C1C(=O)N(C)C (stereo not given)	none
CCOC(=O)c1c(C)n(C)c2ccc(OC)c(NC(=O)CN3CCN(Cc4ccccc4)CC3)c12	ROMK primary -3.2 | ROMK retest 0.068
COc1ccccc1N1CCN(/N=C\c2sccc2C)CC1	none
Cc1c(CCO)c(=O)n(-c2ccccc2)n1S(=O)(=O)c1c(Cl)cc(Cl)cc1Cl	none (no result: ROMK primary, Cl transport mod)
N#CCCN(C(=O)CSc1ccc2c(c1)OCCO2)c1ccccc1	none (no result: ROMK primary)
COc1ccccc1/C=C/C(=O)OCC(=O)Nc1ccc(Cl)cn1	none (no result: Redox H2O2 prof, ROMK primary, PKD1 inh)
CC[C@H](C)[C@H](NC(N)=O)C(=O)Nc1ccc(NC(C)=O)cc1	none (no result: Redox H2O2 prof, ROMK primary, PKD1 inh) | ROMK retest inactive
Cc1cc(/C=C2\C(=N)N3N=C(c4ccco4)SC3=NC2=O)c(C)n1Cc1ccccc1	none (no result: Redox H2O2 prof, ROMK primary, PKD1 inh)
CC(C)c1ccc(/C=N/NC(=O)CC(=O)NC2CCCCC2)cc1	ROMK primary -9.2 | ROMK retest inactive
